Activity calls are given as the source filed them. The calls are words filed in the database; no cut-off is given here.
Experiments:
[1] = system: Bel-7402; test: Cytotoxicity against human Bel7402 cells after 96 hrs by MTT assay; assay type: functional, cell-based; settings: Bel-7402, 96 h
Summary of the method: (§1)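 Tested on a human tumour panel of A2780 (ovary), HCT-8 (colon), Bel-7402 (hepatoma), BGC-823 (stomach) and A549 (lung) lines. Camptothecin was the positive control.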

[2] = system: A2780; test: Cytotoxicity against human A2780 cells after 96 hrs by MTT assay; assay type: functional, cell-based; settings: A2780, 96 h; summary of the method: as §1
[3] = system: HCT-8; test: Cytotoxicity against human HCT8 cells after 96 hrs by MTT assay; assay type: functional, cell-based; settings: HCT-8, 96 h; summary of the method: as §1
[4] = system: Peritoneal macrophage cell; test: (§2) Antiinflammatory activity in C57BL6J mouse peritoneal macrophages assessed as inhibition of LPS-stimulated TNFalpha secretion at 10 uM after 24 hrs by MTT assay; assay type: functional, cell-based
[5] = system: A549; test: Cytotoxicity against human A549 cells after 96 hrs by MTT assay; assay type: functional, cell-based; settings: A549, 96 h; summary of the method: as §1
[6] = Cytotoxicity against human […] cells after 96 hrs by MTT assay; assay type: functional, cell-based; summary of the method: as §1
[7] = as §2; assay type: functional, cell-based; settings: Peritoneal macrophage cell
[8] = target: T1, Tyrosine-protein phosphatase non-receptor type 1 (Homo sapiens, UniProt P18031); test: Inhibition of GST-tagged human recombinant PTP1B assessed as dephosphorylation of para-nitrophenyl phosphate after 10 mins by spectrophotometric analysis
T1 sequence (P18031 whole entry): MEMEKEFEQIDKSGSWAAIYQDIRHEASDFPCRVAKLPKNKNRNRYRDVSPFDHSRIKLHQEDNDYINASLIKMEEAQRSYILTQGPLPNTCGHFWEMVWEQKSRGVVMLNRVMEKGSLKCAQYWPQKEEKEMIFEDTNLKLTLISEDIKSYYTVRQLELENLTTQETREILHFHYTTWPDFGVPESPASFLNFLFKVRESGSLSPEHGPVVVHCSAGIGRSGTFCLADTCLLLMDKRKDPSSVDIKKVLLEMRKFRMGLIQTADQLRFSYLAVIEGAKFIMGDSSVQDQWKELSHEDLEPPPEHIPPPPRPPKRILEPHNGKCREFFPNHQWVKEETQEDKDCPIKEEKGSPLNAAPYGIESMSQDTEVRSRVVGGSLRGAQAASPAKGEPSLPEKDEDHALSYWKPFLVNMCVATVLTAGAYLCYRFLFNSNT

Row | IC50 [8] | Compound | IC50 [1] | IC50 [2] | IC50 [3] | Activity [4] | IC50 [5] | IC50 [6] | IC50 [7]
1 |  | CC(=O)OC(C)(C)/C=C/C(=O)[C@](C)(O)[C@H]1[C@H](O)C[C@@]2(C)[C@@H]3CC=C4[C@@H](C=C(O[C@@H]5O[C@H](CO)[C@@H](O)[C@H](O)[C@H]5O)C(=O)C4(C)C)[C@]3(C)C(=O)C[C@]12C | > 10 µM | > 10 µM | > 10 µM | inactive | 3.2 µM | 4.98 µM | 
2 |  | CC1(C)C(=O)C(O)=C[C@@H]2C1=CC[C@@H]1[C@@]2(C)C(=O)C[C@]2(C)[C@@H]([C@@](C)(O)C(=O)C[C@H](O)C(C)(C)O)[C@H](O)C[C@@]12C | > 10 µM | > 10 µM | > 10 µM |  | > 10 µM | > 10 µM | > 10 µM
3 |  | CC1(C)C(=O)C(O[C@@H]2O[C@H](CO)[C@@H](O)[C@H](O)[C@H]2O)=C[C@@H]2C1=CC[C@@H]1[C@@]2(C)C(=O)C[C@]2(C)[C@@H]([C@@]3(C)OC=CC3=O)[C@H](O)C[C@@]12C | > 10 µM | > 10 µM | > 10 µM | inactive | > 10 µM | > 10 µM | 
4 |  | CC1(C)C(=O)C(O[C@@H]2O[C@H](CO)[C@@H](O)[C@H](O)[C@H]2O)=C[C@@H]2C1=CC[C@@H]1[C@@]2(C)C(=O)C[C@]2(C)[C@@H]([C@@](C)(O)C(=O)C[C@@H](O)C(C)(C)O)[C@H](O)C[C@@]12C | > 10 µM | > 10 µM | > 10 µM | inactive | > 10 µM | > 10 µM | 
5 |  | CC1(C)C(=O)C(O[C@@H]2O[C@H](CO)[C@@H](O)[C@H](O)[C@H]2O)=C[C@@H]2C1=CC[C@@H]1[C@@]2(C)C(=O)C[C@]2(C)[C@@H]([C@@](C)(O)C(=O)C[C@H](O)C(C)(C)O)[C@H](O)C[C@@]12C | > 10 µM | > 10 µM | > 10 µM | inactive | > 10 µM | > 10 µM | 
6 |  | CC(C)(O)/C=C/C(=O)[C@](C)(O)[C@H]1[C@H](O)C[C@@]2(C)[C@@H]3CC=C4[C@@H](C=C(O[C@@H]5O[C@H](CO)[C@@H](O)[C@H](O)[C@H]5O)C(=O)C4(C)C)[C@]3(C)C(=O)C[C@]12C | > 10 µM | > 10 µM | > 10 µM | inactive | > 10 µM | > 10 µM | 
7 |  | C[C@H]1[C@H]2[C@@H](C[C@@]3(C)[C@@H]4CC=C5[C@@H](C=C(O[C@@H]6O[C@H](CO)[C@@H](O)[C@H](O)[C@H]6O)C(=O)C5(C)C)[C@]4(C)C(=O)C[C@]23C)O[C@@]2(O)CC(C)(C)O[C@@]12O | > 10 µM | > 10 µM | > 10 µM | inactive | > 10 µM | > 10 µM | 
8 |  | CC(=O)[C@H]1[C@H](O)C[C@@]2(C)[C@@H]3CC=C4[C@@H](C=C(O[C@@H]5O[C@H](CO)[C@@H](O)[C@H](O)[C@H]5O)C(=O)C4(C)C)[C@]3(C)C(=O)C[C@]12C [KHEKADAENGOSIDE K] | > 10 µM | > 10 µM | > 10 µM | inactive | > 10 µM | > 10 µM | 
9 |  | CO[C@@H](CC(=O)[C@](C)(O)[C@H]1[C@H](O)C[C@@]2(C)[C@@H]3CC=C4[C@@H](C=C(O)C(=O)C4(C)C)[C@]3(C)C(=O)C[C@]12C)C(C)(C)O | > 10 µM | > 10 µM | > 10 µM |  | > 10 µM | > 10 µM | > 10 µM
10 |  | CO[C@@H](CC(=O)[C@](C)(O)[C@H]1[C@H](O)C[C@@]2(C)[C@@H]3CC=C4[C@@H](C=C(O[C@@H]5O[C@H](CO)[C@@H](O)[C@H](O)[C@H]5O)C(=O)C4(C)C)[C@]3(C)C(=O)C[C@]12C)C(C)(C)O | > 10 µM | > 10 µM | > 10 µM | inactive | > 10 µM | > 10 µM | 
11 |  | CC(=O)C1=CC[C@@]2(C)[C@@H]3CC=C4[C@@H](C=C(O[C@@H]5O[C@H](CO)[C@@H](O)[C@H](O)[C@H]5O)C(=O)C4(C)C)[C@]3(C)C(=O)C[C@]12C | > 10 µM | > 10 µM | > 10 µM | inactive | > 10 µM | > 10 µM | 
12 | 4.26 µM | CC1(C)C(=O)C(O[C@@H]2O[C@H](CO)[C@@H](O)[C@H](O)[C@H]2O)=C[C@@H]2C1=CC[C@@H]1[C@@]2(C)C(=O)C[C@]2(C)[C@@H]([C@@](C)(O)C(=O)C[C@H]3NC(=O)OC3(C)C)[C@H](O)C[C@@]12C | > 10 µM | > 10 µM | > 10 µM | inactive | > 10 µM | > 10 µM | 
13 |  | CC1(C)C(=O)C(O)=C[C@@H]2C1=CC[C@@H]1[C@@]2(C)C(=O)C[C@]2(C)[C@@H]([C@@](C)(O)C(=O)C[C@@H](O)C(C)(C)O)[C@H](O)C[C@@]12C | > 10 µM | > 10 µM | > 10 µM | inactive | > 10 µM | > 10 µM | 
14 |  | CC[C@@]1(O)C(=O)OCc2c1cc1n(c2=O)Cc2cc3ccccc3nc2-1 [CAMPTOTHECIN] | 0.26 µM | 0.26 µM | 0.26 µM |  | 0.26 µM | 0.26 µM | 
15 | 8.63 µM | CC1(C)C[C@]2(O)O[C@@H]3C[C@@]4(C)[C@@H]5CC=C6[C@@H](C=C(O[C@@H]7O[C@H](CO)[C@@H](O)[C@H](O)[C@H]7O)C(=O)C6(C)C)[C@]5(C)C(=O)C[C@]4(C)[C@H]3[C@@](C)(O)[C@]2(O)O1 | > 10 µM | > 10 µM | > 10 µM | inactive | > 10 µM | > 10 µM | 
16 | 2.81 µM | CC1(C)C(=O)C(O[C@@H]2O[C@H](CO)[C@@H](O)[C@H](O)[C@H]2O)=C[C@@H]2C1=CC[C@@H]1[C@@]2(C)C(=O)C[C@]2(C)[C@@H]3[C@@H](C[C@@]12C)O[C@H](C(C)(C)O)CC(=O)[C@]3(C)O | > 10 µM | > 10 µM | > 10 µM | inactive | > 10 µM | > 10 µM | 
